Reference: ChEMBL document CHEMBL4350961, “Discovery of Pyrrolo[3,2- d]pyrimidin-4-one Derivatives as a New Class of Potent and Cell-Active Inhibitors of P300/CBP-Associated Factor Bromodomain” (J Med Chem, 2019)
Calls of active or inactive are those of the source.

Columns and labels:
[1] = molecular target: CREB-binding protein (Homo sapiens) (UniProt Q92793); assay: Binding affinity to human partial length CREBBP (R1081 to G1197 residues) expressed in bacterial expression system at 1 uM by BROMOscan assay
Procedure, shortened: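 BROMOscan bromodomain cross-screen run by an outside service, compound at 1 µM against 32 recombinant bromodomains. Binding given as percent of control.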

[2] = molecular target: Cyclin-dependent kinase 1/cyclin B1 (Homo sapiens) (UniProt P06493+P14635); assay: Inhibition of recombinant full-length human CDK1/cyclinB at 10 uM using histone H1 as substrate measured after 40 mins in presence of [gamma33P]ATP by scintillation counting method; type: protein-complex assay
[3] = molecular target: Calcium/calmodulin-dependent protein kinase kinase 1 (Homo sapiens) (UniProt Q8N5S9); assay: Inhibition of recombinant full-length human CAMKk1 at 10 uM using calmodulin as substrate measured after 40 mins in presence of [gamma33P]ATP by scintillation counting method
[4] = molecular target: CDC7/Cyclin B1 (Homo sapiens) (UniProt P14635+O00311); assay: Inhibition of recombinant full-length human CDC7/cyclinB1 at 10 uM using Histone H1 as substrate measured after 120 mins in presence of [gamma33P]ATP by scintillation counting method; type: protein-complex assay
[5] = molecular target: Casein kinase I isoform gamma-2 (Homo sapiens) (UniProt P78368); assay: Inhibition of recombinant human CK1gamma2 (18 to end residues) at 10 uM using KRRRALS(p)VASLPGL as substrate measured after 40 mins in presence of [gamma33P]ATP by scintillation counting method
[6] = molecular target: CDK12/Cyclin K (Homo sapiens) (UniProt O75909+Q9NYV4); assay: Inhibition of recombinant full length human CDK12/cyclinK at 10 uM using RSRSRSRSRSRSRSR as substrate measured after 120 mins in presence of [gamma33P]ATP by scintillation counting method; type: protein-complex assay
[7] = molecular target: Cyclin-dependent kinase 14/Cyclin-Y (Homo sapiens) (UniProt O94921+Q8ND76); assay: Inhibition of human CDK14/cyclinY at 10 uM by radiometric method; type: protein-complex assay
Procedure, shortened: (§1)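 Kinase panel of 422 kinases screened by Eurofins KinaseProfiler at a single test-compound concentration of 10 µM.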

[8] = molecular target: Ephrin type-B receptor 3 (Homo sapiens) (UniProt P54753); assay: Inhibition of recombinant human EphB3 (599 to 920 residues) at 10 uM using poly (Glu, Tyr) 4:1 as substrate measured after 40 mins in presence of [gamma33P]ATP by scintillation counting method
[9] = molecular target: Receptor tyrosine-protein kinase erbB-4 (Homo sapiens) (UniProt Q15303); assay: Inhibition of recombinant human ErbB4 (706 to 991 residues) at 10 uM using poly (Glu, Tyr) 4:1 as substrate measured after 40 mins in presence of [gamma33P]ATP by scintillation counting method
[10] = molecular target: Fibroblast growth factor receptor 4 (Homo sapiens) (UniProt P22455); assay: Inhibition of recombinant human FGFR4 (442 to 755 residues) at 10 uM using poly(Glu, Tyr) 4:1 as substrate measured after 40 mins in presence of [gamma33P]ATP by scintillation counting method
[11] = molecular target: Mitogen-activated protein kinase kinase kinase kinase 2 (Homo sapiens) (UniProt Q12851); assay: Inhibition of recombinant human GCK at 10 uM using myelin basic protein as substrate measured after 40 mins in presence of [gamma33P]ATP by scintillation counting method
[12] = molecular target: Inhibitor of nuclear factor kappa-B kinase subunit epsilon (Homo sapiens) (UniProt Q14164); assay: Inhibition of recombinant full-length human IKKepsilon at 10 uM using casein as substrate measured after 40 mins in presence of [gamma33P]ATP by scintillation counting method
[13] = molecular target: Interleukin-1 receptor-associated kinase 1 (Homo sapiens) (UniProt P51617); assay: Inhibition of recombinant human IRAK1 (194 to end residues) at 10 uM using myelin basic protein as substrate measured after 40 mins in presence of [gamma33P]ATP by scintillation counting method
[14] = molecular target: Tyrosine-protein kinase JAK1 (Homo sapiens) (UniProt P23458); assay: Inhibition of recombinant human JAK1 (866 to end residues) at 10 uM using GEEPLYWSFPAKKK as substrate measured after 40 mins in presence of [gamma33P]ATP by scintillation counting method
[15] = molecular target: Leukocyte tyrosine kinase receptor (Homo sapiens) (UniProt P29376); assay: Inhibition of recombinant human LTK (450 to end residues) at 10 uM using GEEPLYWSFPAKKK as substrate measured after 40 mins in presence of [gamma33P]ATP by scintillation counting method
[16] = molecular target: Mitogen-activated protein kinase kinase kinase kinase 5 (Homo sapiens) (UniProt Q9Y4K4); assay: Inhibition of recombinant full-length human MAP4K5 at 10 uM using myelin basic protein as substrate measured after 40 mins in presence of [gamma33P]ATP by scintillation counting method
[17] = molecular target: Mitogen-activated protein kinase kinase kinase 3 (Homo sapiens) (UniProt Q99759); assay: Inhibition of recombinant full-length human MEKK3 at 10 uM using myelin basic protein as substrate measured after 40 mins in presence of [gamma33P]ATP by scintillation counting method
[18] = molecular target: Hepatocyte growth factor receptor (Homo sapiens) (UniProt P08581); assay: Inhibition of recombinant human MET A1209G/V1290L mutant (974 to end residues) at 10 uM using KKKGQEEEYVFIE as substrate measured after 40 mins in presence of [gamma33P]ATP by scintillation counting method
[19] = molecular target: Serine/threonine-protein kinase 24 (Homo sapiens) (UniProt Q9Y6E0); assay: Inhibition of recombinant human MST3 (1 to 304 residues) at 10 uM using ERMRPRKRQGSVRRRV as substrate measured after 40 mins in presence of [gamma33P]ATP by scintillation counting method
[20] = molecular target: [Pyruvate dehydrogenase (acetyl-transferring)] kinase isozyme 4, mitochondrial (Homo sapiens) (UniProt Q16654); assay: Inhibition of recombinant full-length human PDHK4 at 10 uM using KKKYHGHSMSDPGVSYRT as substrate measured after 40 mins in presence of [gamma33P]ATP by scintillation counting method
[21] = molecular target: cAMP-dependent protein kinase catalytic subunit alpha (Homo sapiens) (UniProt P17612); assay: Inhibition of recombinant full-length human PKA at 10 uM using Kemptide as substrate measured after 40 mins in presence of [gamma33P]ATP by scintillation counting method
[22] = molecular target: Protein kinase C alpha type (Homo sapiens) (UniProt P17252); assay: Inhibition of recombinant full-length human PKCalpha at 10 uM using histone H1 as substrate measured after 40 mins in presence of [gamma33P]ATP by scintillation counting method
[23] = molecular target: SRSF protein kinase 2 (Homo sapiens) (UniProt P78362); assay: Inhibition of human SRPK2 (46 to end residues) using RSRSRSRSRSRSRSR as substrate measured after 40 mins in presence of [gamma33P]ATP by scintillation counting method; procedure, shortened: as §1
[24] = molecular target: NT-3 growth factor receptor (Homo sapiens) (UniProt Q16288); assay: Inhibition of human TrkC (510 to end residues) using GEEPLYWSFPAKKK as substrate measured after 40 mins in presence of [gamma33P]ATP by scintillation counting method
Sequence of NT-3 growth factor receptor (Homo sapiens) (Q16288 32-839 limits assumed): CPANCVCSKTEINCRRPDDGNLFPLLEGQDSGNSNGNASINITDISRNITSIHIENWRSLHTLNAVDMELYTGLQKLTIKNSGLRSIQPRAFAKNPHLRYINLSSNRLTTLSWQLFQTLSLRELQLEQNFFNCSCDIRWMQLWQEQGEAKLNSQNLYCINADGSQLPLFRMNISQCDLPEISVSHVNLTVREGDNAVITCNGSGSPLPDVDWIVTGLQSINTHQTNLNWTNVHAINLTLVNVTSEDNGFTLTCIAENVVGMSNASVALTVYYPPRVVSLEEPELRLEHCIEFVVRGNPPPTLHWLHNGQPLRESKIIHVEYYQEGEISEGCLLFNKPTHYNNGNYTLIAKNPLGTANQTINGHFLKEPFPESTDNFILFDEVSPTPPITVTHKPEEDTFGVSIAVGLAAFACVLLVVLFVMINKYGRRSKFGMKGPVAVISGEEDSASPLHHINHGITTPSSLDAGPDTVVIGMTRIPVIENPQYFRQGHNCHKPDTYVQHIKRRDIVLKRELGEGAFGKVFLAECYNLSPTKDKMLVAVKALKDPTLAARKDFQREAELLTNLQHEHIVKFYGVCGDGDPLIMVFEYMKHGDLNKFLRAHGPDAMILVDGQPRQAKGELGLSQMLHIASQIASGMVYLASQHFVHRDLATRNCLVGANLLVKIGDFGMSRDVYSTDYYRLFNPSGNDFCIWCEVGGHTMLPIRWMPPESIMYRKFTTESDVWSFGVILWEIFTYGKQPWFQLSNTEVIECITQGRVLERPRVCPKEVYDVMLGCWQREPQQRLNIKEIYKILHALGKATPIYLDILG

Sequence of Ephrin type-B receptor 3 (Homo sapiens) (P54753 whole entry, the tested form may be a part): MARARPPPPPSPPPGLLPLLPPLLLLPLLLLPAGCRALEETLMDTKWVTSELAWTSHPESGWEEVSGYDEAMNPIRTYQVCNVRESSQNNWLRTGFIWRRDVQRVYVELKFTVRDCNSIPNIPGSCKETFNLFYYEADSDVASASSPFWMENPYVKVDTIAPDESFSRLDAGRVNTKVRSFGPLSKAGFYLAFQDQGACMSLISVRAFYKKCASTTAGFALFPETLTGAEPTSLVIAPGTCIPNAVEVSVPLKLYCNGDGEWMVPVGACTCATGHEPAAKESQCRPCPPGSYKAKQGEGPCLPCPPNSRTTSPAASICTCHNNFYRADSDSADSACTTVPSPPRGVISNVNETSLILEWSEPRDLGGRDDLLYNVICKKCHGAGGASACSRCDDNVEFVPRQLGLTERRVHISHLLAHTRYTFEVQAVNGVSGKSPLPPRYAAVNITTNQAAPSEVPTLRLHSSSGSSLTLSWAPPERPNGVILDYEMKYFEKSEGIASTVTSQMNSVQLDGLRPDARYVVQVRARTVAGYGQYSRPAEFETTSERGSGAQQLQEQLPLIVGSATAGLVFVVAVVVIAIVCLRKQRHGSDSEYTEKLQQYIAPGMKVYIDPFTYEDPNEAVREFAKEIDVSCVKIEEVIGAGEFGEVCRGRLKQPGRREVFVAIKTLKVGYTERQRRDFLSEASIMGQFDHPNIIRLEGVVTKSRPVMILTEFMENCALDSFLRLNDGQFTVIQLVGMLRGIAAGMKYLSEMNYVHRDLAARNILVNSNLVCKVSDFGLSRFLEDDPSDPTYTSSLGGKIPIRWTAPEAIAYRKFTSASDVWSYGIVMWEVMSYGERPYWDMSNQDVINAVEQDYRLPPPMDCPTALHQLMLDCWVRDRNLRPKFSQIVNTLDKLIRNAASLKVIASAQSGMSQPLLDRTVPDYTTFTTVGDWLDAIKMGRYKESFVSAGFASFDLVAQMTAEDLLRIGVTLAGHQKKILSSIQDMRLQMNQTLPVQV
Sequence of Inhibitor of nuclear factor kappa-B kinase subunit epsilon (Homo sapiens) (Q14164 whole entry): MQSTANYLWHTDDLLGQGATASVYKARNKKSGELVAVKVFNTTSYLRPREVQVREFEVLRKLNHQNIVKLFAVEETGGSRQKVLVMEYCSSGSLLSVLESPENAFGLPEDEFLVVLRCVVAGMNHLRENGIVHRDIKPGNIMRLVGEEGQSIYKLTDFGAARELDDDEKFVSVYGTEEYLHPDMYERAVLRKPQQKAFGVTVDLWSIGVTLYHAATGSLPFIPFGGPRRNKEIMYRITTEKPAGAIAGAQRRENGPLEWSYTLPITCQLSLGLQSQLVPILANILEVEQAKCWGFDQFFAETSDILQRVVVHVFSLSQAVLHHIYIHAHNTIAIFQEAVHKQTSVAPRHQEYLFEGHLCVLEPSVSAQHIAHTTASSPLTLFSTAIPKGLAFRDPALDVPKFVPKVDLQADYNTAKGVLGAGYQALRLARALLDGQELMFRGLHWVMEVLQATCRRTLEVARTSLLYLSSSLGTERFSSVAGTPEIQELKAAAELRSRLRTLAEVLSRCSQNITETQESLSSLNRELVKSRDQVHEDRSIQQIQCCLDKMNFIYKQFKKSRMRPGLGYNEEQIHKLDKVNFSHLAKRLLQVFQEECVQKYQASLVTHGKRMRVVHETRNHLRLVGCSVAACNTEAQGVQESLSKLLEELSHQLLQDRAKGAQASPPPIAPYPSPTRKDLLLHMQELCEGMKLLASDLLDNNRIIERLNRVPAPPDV
Sequence of Receptor tyrosine-protein kinase erbB-4 (Homo sapiens) (Q15303 whole entry, the tested form may be a part): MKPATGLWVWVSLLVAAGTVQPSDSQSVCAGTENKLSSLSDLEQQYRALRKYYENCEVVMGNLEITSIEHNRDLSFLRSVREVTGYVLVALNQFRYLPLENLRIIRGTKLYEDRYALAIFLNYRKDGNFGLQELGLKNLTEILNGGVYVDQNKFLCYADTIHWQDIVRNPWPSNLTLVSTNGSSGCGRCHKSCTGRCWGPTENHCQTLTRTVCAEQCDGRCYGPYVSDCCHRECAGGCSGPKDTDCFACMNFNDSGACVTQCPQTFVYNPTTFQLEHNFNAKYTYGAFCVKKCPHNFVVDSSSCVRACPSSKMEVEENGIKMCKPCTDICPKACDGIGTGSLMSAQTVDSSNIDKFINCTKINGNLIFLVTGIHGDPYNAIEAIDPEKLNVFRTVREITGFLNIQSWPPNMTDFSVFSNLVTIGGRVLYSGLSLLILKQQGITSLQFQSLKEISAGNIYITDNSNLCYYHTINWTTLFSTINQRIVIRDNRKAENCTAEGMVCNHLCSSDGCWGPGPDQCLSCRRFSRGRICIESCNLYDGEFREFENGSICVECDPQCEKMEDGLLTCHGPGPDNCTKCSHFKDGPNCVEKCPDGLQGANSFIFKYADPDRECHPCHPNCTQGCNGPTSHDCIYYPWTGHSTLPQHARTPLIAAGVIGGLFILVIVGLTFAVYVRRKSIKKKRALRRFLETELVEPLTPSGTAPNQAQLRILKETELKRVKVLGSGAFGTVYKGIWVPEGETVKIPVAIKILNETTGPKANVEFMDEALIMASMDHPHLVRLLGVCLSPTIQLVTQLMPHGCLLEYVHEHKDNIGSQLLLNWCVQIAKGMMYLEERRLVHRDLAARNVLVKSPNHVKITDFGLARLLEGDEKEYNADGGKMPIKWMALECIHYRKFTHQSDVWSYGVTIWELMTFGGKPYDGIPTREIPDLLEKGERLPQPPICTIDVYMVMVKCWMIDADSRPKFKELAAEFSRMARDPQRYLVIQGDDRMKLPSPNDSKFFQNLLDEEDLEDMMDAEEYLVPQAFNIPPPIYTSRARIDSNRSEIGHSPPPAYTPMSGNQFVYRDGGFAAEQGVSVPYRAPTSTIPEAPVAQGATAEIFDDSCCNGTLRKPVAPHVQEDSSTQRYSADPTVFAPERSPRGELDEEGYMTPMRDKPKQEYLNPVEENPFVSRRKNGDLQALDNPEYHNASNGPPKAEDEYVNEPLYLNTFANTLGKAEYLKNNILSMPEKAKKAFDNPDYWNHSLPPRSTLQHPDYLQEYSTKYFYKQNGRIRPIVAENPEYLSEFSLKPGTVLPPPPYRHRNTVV
Sequence of Mitogen-activated protein kinase kinase kinase kinase 5 (Homo sapiens) (Q9Y4K4 whole entry, looked up): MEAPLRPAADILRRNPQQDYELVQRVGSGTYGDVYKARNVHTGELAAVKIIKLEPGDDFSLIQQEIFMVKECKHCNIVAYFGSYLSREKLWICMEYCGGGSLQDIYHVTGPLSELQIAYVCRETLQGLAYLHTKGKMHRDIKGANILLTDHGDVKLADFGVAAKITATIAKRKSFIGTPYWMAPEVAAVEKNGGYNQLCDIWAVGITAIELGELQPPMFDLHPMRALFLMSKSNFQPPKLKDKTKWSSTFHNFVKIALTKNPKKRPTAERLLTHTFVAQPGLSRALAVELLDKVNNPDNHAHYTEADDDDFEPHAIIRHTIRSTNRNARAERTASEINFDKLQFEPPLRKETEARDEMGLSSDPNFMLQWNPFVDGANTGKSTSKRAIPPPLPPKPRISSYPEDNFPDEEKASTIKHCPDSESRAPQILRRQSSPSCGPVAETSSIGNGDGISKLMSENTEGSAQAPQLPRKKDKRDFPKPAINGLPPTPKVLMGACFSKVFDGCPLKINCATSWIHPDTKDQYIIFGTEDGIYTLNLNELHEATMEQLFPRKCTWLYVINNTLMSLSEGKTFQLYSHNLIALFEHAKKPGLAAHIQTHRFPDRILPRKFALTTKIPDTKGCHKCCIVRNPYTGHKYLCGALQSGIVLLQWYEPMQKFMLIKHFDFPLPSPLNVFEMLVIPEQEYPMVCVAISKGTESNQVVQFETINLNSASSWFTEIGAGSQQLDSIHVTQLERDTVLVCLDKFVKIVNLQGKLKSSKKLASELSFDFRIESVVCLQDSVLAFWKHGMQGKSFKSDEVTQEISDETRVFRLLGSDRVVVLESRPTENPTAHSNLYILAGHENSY
Sequence of [Pyruvate dehydrogenase (acetyl-transferring)] kinase isozyme 4, mitochondrial (Homo sapiens) (Q16654 whole entry, looked up): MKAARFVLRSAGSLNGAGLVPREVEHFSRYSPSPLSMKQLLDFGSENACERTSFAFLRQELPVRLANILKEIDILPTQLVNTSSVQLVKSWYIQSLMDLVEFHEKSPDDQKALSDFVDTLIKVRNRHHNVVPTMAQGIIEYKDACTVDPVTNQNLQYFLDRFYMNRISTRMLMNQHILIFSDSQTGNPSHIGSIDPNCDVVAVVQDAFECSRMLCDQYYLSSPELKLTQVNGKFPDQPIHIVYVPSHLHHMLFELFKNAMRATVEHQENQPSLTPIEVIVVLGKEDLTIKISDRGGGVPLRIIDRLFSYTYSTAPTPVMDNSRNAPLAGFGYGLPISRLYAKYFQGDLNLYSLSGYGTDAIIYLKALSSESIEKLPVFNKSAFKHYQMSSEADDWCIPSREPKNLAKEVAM

CN1C[C@H](Nc2nc3cc[nH]c3c(=O)n2C)C[C@H](c2ccc3c(c2)OCCO3)C1
inactive: Activity [1] | inhibition [2] | inhibition [3] | inhibition [4] | inhibition [5] | inhibition [6] | inhibition [7] | inhibition [8] | inhibition [9] | inhibition [10] | inhibition [11] | inhibition [12] | inhibition [13] | inhibition [14] | inhibition [15] | inhibition [16] | inhibition [17] | inhibition [18] | inhibition [19] | inhibition [20] | inhibition [21] | inhibition [22] | inhibition [23] | inhibition [24]
